Consider 13 compounds from PubChem BioAssay.

A short description of assay [1]: inhibitors of TNFa-induced NFkB p65 translocation, primary screen, imaging, HUVEC, MLSMR starter and 10KST1 sets (AID 438;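 active means inhibition above 20% together with a positive visual image hit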;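 further: compound added about 3h40 before a 20 min TNFalpha stimulation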;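 on inhibition: signal is the nuclear over cytoplasmic p65 intensity ratio per well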). As to conditions: HUVEC TNFa-induced p65 nuclear translocation; cell count: measured here: nuclei count (cytotoxicity indicator), at 2.08 µM; inhibition: at 2 µM, stronger effect = higher value, 0% TNFa-plus-vehicle, 100% no-TNFa wells.
Assay [2] is described as follows: inhibitors of E-selectin induction by TNFa, primary screen, imaging, HUVEC, immunofluorescence, MLSMR starter and 10KST1 sets (AID 487;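 active means visually confirmed hit in the image check and inhibition above 20%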;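 on inhibition: signal is fraction of cell area covered by stained E-selectin grains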;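 on nuclei count: 100% = median nuclei count of all wells on the same plate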). As to conditions: HUVEC TNFalpha-induced E-selectin immunofluorescence imaging, at 2 µM; inhibition: stronger effect = higher value; nuclei count: measured here: cell number, toxicity.
Assay [3] is described as follows: DUSP6 inhibitors restoring Erk phosphorylation by chemical complementation, primary imaging in DUSP6-transfected HeLa (AID 609).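 On inhibition: phospho-Erk level distribution per well compared with pooled transfected vehicle control wells.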 As to conditions: HeLa MKP-3 transfected, phospho-Erk imaging KS statistic, at 10 µM, cells stimulated with TPA for 15 min.
Assay [4] has as its target Dual specificity protein phosphatase 6 (Homo sapiens) (UniProt Q16828). The description is as above. The note with it: HeLa MKP-3 transfected, phospho-Erk imaging KS statistic; at 10 µM; stronger effect = higher value; cells stimulated with TPA for 15 min.
The target in assay [5] is Voltage-gated potassium channel subunit beta-2 (Rattus norvegicus) (UniProt P62483). As to the kind of experiment: KvBeta enzyme negative modulators, primary screen, biochemical, NADPH fluorescence (AID 622;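 active means fluorescence slope higher than the sample average by over 3 SD, cut at about -0.22 in these data, passing the limit was not always enough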;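 further: slope of raw intensity against log time taken from 70 to 1610 s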). As to conditions: recombinant KvBeta, 4-cyanobenzaldehyde reduction, at 10 µM, stronger effect = higher value.
Sequence of Voltage-gated potassium channel subunit beta-2 (Rattus norvegicus) (P62483 whole entry, looked up): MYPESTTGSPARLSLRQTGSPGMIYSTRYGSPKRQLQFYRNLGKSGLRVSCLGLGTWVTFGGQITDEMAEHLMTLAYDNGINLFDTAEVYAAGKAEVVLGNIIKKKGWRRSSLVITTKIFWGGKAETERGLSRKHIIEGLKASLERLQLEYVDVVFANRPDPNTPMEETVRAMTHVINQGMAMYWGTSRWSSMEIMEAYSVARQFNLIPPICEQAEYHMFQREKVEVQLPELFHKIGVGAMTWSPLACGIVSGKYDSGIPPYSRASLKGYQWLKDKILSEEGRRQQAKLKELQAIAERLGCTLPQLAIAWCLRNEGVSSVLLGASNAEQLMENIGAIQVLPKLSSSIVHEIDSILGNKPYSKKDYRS
Assay [6] shares this target. Briefly: KvBeta positive modulators, primary screen, biochemical, NADPH fluorescence (AID 623;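 active means NADPH fluorescence slope more negative than the mean of all samples by about 3 SD, 99.7% confidence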;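 further: fluorescence intensity change per second fitted from 20 to 320 s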). As to conditions: Recombinant KvBeta, NADPH fluorescence decrease slope, 10 min; at 10 µM; stronger effect = lower value.
Assay [7] has as its target Muscarinic acetylcholine receptor M4 (Homo sapiens) (UniProt P08173). Briefly: compounds altering M4/GIRK thallium flux, either direction, primary screen, M4 allosteric agonist project, cell-based, HEK293 M4/GIRK, BTC-AM (AID 625;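 active means fluorescence slope after compound addition differing from the mean of all tested samples at 99.7% confidence, mostly higher but some lower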;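 further: thallium influx through GIRK channels coupled to M4 in HEK293 cells with BTC-AM dye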). As to conditions: at 10 µM, actives lie on both sides. Put shortly: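 Assay system: HEK293 cells with M4 receptor and GIRK channels / Controls: carbachol and DMSO controls / Schedule: 1 h dye loading, 2 min kinetic read / Technique: kinetic fluorescence with BTC-AM dye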

The nature of assay [8]: inhibitors of larval lipid processing in zebrafish, primary screen, whole organism, PED6 fluorescence, gall bladder and intestine (AID 686;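 active means a full or partial loss of lipid-probe fluorescence in the fish gall bladder, intestine or both, judged by eye; inactive means no fluorescence loss, or compound toxic to the fish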;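 further: larvae 5 to 7 days old with five fish per well; signal comes from phospholipase A2 cleavage of quenched PED6 carried via bile; overnight exposure to compound and PED6 before scoring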). As to conditions: Zebrafish larvae PED6 lipid processing, fluorescence scoring; screened at 20 µM (by protocol). Put shortly:
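Doses: 20 µM single dose. Test system: live zebrafish larvae aged 5-7 days, whole organism. Quantity: five larvae per well. Measured by: By-eye fluorescence microscopy. Reagent: ingested quenched lipid PED6 at 100 nM. Read-out: visual per-well fluorescence inhibition score. Times: overnight exposure of larvae to compound plus PED6.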

Assay [9] can be described thus: inhibitors of Chlamydomonas gravitaxis, primary screen, whole organism, Chlamydomonas reinhardtii, WT vs cilia-less mutant, absorbance, 96-well (AID 463189;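 active means inhibition at or above 50% relative to wild type and mutant plate controls; inactive means inhibition below 50%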;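 further: 0% = wild type cc124 cells in DMSO and 100% = ciliumless bld1 mutant cells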). The note with it: OD600 absorbance, 2 days, at 10 µM, stronger effect = higher value.
Where [10] appears, read: measured here: cell density z-score.
Where [11] appears, read: measured here: nuclear c-Myc green intensity z-score.
Where [12] appears, read: measured here: nuclear pErk red intensity z-score, stronger effect = higher value.

Activity calls are given as the source filed them.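 How the source made its calls, unless noted: active means compounds giving at least 50% inhibition in the cell-based MKP-3 phosphatase rescue imaging test; inactive means the rest.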

Sequence of Dual specificity protein phosphatase 6 (Homo sapiens) (Q16828 whole entry, looked up): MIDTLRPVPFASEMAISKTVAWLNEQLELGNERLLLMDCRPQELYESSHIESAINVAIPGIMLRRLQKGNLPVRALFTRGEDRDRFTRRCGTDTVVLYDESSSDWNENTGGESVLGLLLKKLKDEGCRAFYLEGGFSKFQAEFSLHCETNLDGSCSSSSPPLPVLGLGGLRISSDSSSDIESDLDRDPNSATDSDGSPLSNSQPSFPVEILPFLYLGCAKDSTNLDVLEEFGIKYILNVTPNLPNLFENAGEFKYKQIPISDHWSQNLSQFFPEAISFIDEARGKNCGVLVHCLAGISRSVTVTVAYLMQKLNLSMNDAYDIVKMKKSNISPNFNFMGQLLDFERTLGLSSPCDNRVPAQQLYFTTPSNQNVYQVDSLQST
Sequence of Muscarinic acetylcholine receptor M4 (Homo sapiens) (P08173 whole entry, looked up): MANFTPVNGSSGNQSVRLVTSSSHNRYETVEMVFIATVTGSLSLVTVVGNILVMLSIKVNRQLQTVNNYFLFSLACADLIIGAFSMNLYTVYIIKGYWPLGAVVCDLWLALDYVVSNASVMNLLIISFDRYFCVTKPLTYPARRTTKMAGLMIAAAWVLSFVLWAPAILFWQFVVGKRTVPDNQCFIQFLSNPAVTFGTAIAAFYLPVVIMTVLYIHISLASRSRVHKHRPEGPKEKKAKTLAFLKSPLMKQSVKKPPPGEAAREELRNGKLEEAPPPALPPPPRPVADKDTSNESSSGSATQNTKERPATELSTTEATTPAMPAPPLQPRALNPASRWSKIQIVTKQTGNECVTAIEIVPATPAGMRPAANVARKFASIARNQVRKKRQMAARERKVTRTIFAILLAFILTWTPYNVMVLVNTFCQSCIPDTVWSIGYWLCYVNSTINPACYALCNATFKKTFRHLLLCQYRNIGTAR

Usually inhibition stands for the drop in the measured response relative to a control, in per cent. Consider `Cc1ccc(-c2nn(C)c(=O)c3ccccc23)cc1CN1CCOCC1`, for which the cell count in assay [1] was determined as 424. In addition, the inhibition in assay [1] is -0.6% (inactive); in assay [2], -40.3% (inactive); in assay [4] it was 6.04% (inactive); in assay [9] it was -2.85% (inactive). For the same compound, the nuclei count in assay [2] amounted to 145%. In addition, the values for the z-score in [3] (setting [10]), in assay [3] (setting [11]) and in assay [3] (setting [12]) were 0.246, 0.445 and -0.955, respectively. For the same compound, the values for the fluorescence slope in assay [5] and in [7] were -0.452 (inactive) and 0.00454 (inactive), respectively. Further, the NADPH fluorescence slope in assay [6] was -3.3e-05 (inactive). The result in assay [8] was inactive.
As for `C=C(C)Cn1c(-c2ccc(OC)cc2)nc2ccccc21`, the cell count in assay [1] was found to be 377. Also, the inhibition in assay [1] was 0.8% (inactive); in [2], -113% (inactive); in [4], -6.86% (inactive); in [9], 25.6% (inactive). In addition, the nuclei count in assay [2] came out at 157%. Also, the z-score is -0.296 in [3] (setting [10]), -0.903 in [3] (setting [11]) and 0.627 in assay [3] (setting [12]). Moreover, the fluorescence slope in [5] was -0.461 (inactive); in [7], 0.00384 (inactive). Further, the NADPH fluorescence slope in assay [6] was -0.000111 (inactive). Further, in assay [8], the outcome is “inactive; toxic”.
Take `COC(=O)c1ccc(CN(C(C)=O)c2ccccc2)o1`: in assay [1], the cell count was found to be 547. In addition, the inhibition in assay [1] was 0.8% (inactive); in [2], -113% (inactive); in assay [4], 15.4% (inactive); in [9], 34.2% (inactive). The nuclei count in assay [2] came to 141%. Moreover, the z-score in assay [3] (setting [10]) is 0.183; in [3] (setting [11]), -0.22; in [3] (setting [12]), -0.676. In addition, the fluorescence slope in assay [5] was -0.471 (inactive); in assay [7], 0.00509 (inactive). In addition, the NADPH fluorescence slope in assay [6] was -9.4e-05 (inactive). Besides, the outcome in [8] was inactive.
For the compound `CCOC(=O)C1=Nc2ccccc2C1=[N+]=[N-]`, the cell count in assay [1] stood at 714. Also, the inhibition in assay [1] was -2.2% (inactive); in assay [2], 6.6% (inactive); in [4] it was -5.95% (inactive); in assay [9], 152% (active). The compound also registered a nuclei count in [2] of 179%. In addition, the z-score is -0.487 in assay [3] (setting [10]), 0.636 in [3] (setting [11]) and 1.84 in assay [3] (setting [12]). Besides, the figures for the fluorescence slope in assay [5] and in assay [7] were -0.477 (inactive) and 0.00733 (inactive), respectively. For the same compound, the NADPH fluorescence slope in assay [6] is -4.9e-05 (inactive). Besides, the call in assay [8] was inactive.
Regarding `O=c1cc(O)nc2n1CCCS2`, the cell count in assay [1] stood at 698. For the same compound, the inhibition in assay [1] was 0.1% (inactive); in assay [2], 56.2% (inactive); in assay [4], -9.53% (inactive); in [9] it was 0.661% (inactive). The nuclei count in [2] was found to be 144%. Besides, the z-score in [3] (setting [10]) worked out at 1.6; in [3] (setting [11]), 0.755; in [3] (setting [12]) it was 0.757. Further, the fluorescence slope in assay [5] is -0.418 (inactive); in assay [7], 0.00444 (inactive). In [6], the NADPH fluorescence slope is -5.5e-05 (inactive). The outcome in [8] was inactive.
As for `Cc1ccc(C(=O)C2C(c3cccs3)NC(=O)NC2(O)C(F)(F)F)cc1` (centres undefined), the cell count in [1] is 716. Further, the inhibition in [1] was -7.3% (inactive); in [2], -170% (inactive); in assay [4], -4.27% (inactive); in assay [9], -6.21% (inactive). This compound returned a nuclei count in assay [2] of 142%. The values for the z-score in assay [3] (setting [10]), in assay [3] (setting [11]) and in [3] (setting [12]) were -0.552, -0.778 and 0.548, respectively. Moreover, the figures for the fluorescence slope in [5] and in assay [7] were -0.482 (inactive) and 0.00668 (inactive), respectively. Also, the NADPH fluorescence slope in [6] was -7.6e-05 (inactive). Further, the compound was classed as inactive in assay [8].
Take `C=CCn1c(N)c(C(=O)Nc2ccccc2)c2nc3ccccc3nc21`: the cell count in assay [1] was 628. For the same compound, the inhibition in assay [1] was 9.1% (inactive); in [2], -27.4% (inactive); in assay [4] it was 9.07% (inactive); in [9] it was 59.2% (active). For the same compound, in assay [2], the nuclei count was 121%. Besides, the z-score was 1.06 in assay [3] (setting [10]), -1.1 in [3] (setting [11]) and -0.334 in assay [3] (setting [12]). Moreover, the fluorescence slope in [5] is -0.398 (inactive); in assay [7], 0.00512 (inactive). Further, in assay [6], the NADPH fluorescence slope is -1.8e-05 (inactive). Further, in assay [8], the outcome is “active; no signal in intestine only”.
Regarding `COC(=O)c1ccc(C2/C(=C(\O)c3cccc(OC)c3)C(=O)C(=O)N2CCCN(C)C)cc1` (centres undefined), the cell count in assay [1] was 632. Moreover, the inhibition in [1] was -19.7% (inactive); in assay [2] it was -82.8% (inactive); in assay [4], 7.21% (inactive); in assay [9], 20.5% (inactive). In [2], this compound showed a nuclei count of 145%. Also, the z-score in assay [3] (setting [10]) is 0.797; in assay [3] (setting [11]), -1.05; in assay [3] (setting [12]), -0.8. The fluorescence slope in assay [5] was -0.524 (inactive); in assay [7], 0.006 (inactive). Moreover, in [6], the NADPH fluorescence slope is -1.5e-05 (inactive). The result in assay [8] was inactive.
As to `CCN(CC)CCN1C(=O)C(=O)/C(=C(/O)c2c(C)[nH]c(C(=O)OC)c2C)C1c1ccccc1` (centres undefined), the cell count in [1] was determined as 727. The inhibition in assay [1] is -3.9% (inactive); in assay [2], -88% (inactive); in [4], -11.9% (inactive); in assay [9], 13.3% (inactive). The nuclei count in [2] was 165%. Besides, the z-score in [3] (setting [10]) was determined as 0.278; in assay [3] (setting [11]), 0.96; in [3] (setting [12]) it was 0.24. The fluorescence slope is -0.485 (inactive) in assay [5] and 0.0049 (inactive) in assay [7]. The NADPH fluorescence slope in [6] is -4.8e-05 (inactive). The compound was classed as inactive in assay [8].
In the case of `CCN(CC)c1nc(N2CCOCC2)c(C#N)c2c1CN(C)CC2`, the cell count in [1] stood at 580. The inhibition in assay [1] was -9.1% (inactive); in assay [2], -116% (inactive); in [4] it was 7.21% (inactive); in assay [9] it was 43.3% (inactive). In [2], the nuclei count came to 152%. For the same compound, the results for the z-score in assay [3] (setting [10]), in assay [3] (setting [11]) and in [3] (setting [12]) were 1.03, -1.51 and 0.0125, respectively. Further, the values for the fluorescence slope in assay [5] and in assay [7] were -0.43 (inactive) and 0.00408 (inactive), respectively. The NADPH fluorescence slope in assay [6] was -0.000217 (inactive). Also, the compound was called inactive in assay [8].
With `COc1cccc(C(=O)OC2CCCN(C)C2)c1` (centres undefined), in assay [1], the cell count stood at 524. In addition, the inhibition in [1] is 1.2% (inactive); in assay [2] it was -39.2% (inactive); in assay [4], 9.42% (inactive); in assay [9] it was 0.435% (inactive). The nuclei count in assay [2] worked out at 141%. Besides, the results for the z-score in assay [3] (setting [10]), in assay [3] (setting [11]) and in assay [3] (setting [12]) were 0.452, 1.21 and 0.0712, respectively. Also, the results for the fluorescence slope in [5] and in [7] were -0.457 (inactive) and 0.00427 (inactive), respectively. Further, in [6], the NADPH fluorescence slope is -8.4e-05 (inactive). Also, in assay [8], the result was inactive.
On to `CCCNC1=C(C)C(=O)CC1`, for which the cell count in [1] came to 602. Also, the inhibition in assay [1] was -0.5% (inactive); in [2], -37.1% (inactive); in assay [4] it was -0.233% (inactive); in assay [9], 3.26% (inactive). In addition, the nuclei count in assay [2] turned out to be 120%. In addition, the results for the z-score in [3] (setting [10]), in assay [3] (setting [11]) and in assay [3] (setting [12]) were -1.42, 0.756 and 1.36, respectively. For the same compound, the fluorescence slope in [5] is -0.481 (inactive); in assay [7], 0.00471 (inactive). Further, the NADPH fluorescence slope in assay [6] was -4.1e-05 (inactive). Besides, in [8], the call was inactive.
Regarding `COc1ccc(-c2nc3c(Br)c(N)c(Br)cc3o2)cc1`, in [1], the cell count was 497. Moreover, the inhibition in assay [1] is -7.6% (inactive); in assay [2], -77.2% (inactive); in [4], -1.98% (inactive); in [9], 14.6% (inactive). Besides, the nuclei count in assay [2] is 140%. Moreover, the z-score in assay [3] (setting [10]) was 0.844; in [3] (setting [11]) it was -1.44; in assay [3] (setting [12]), 0.173. Also, the fluorescence slope is -0.404 (inactive) in assay [5] and 0.0064 (inactive) in assay [7]. Further, the NADPH fluorescence slope in assay [6] is -2.1e-05 (inactive). The result in assay [8] was inactive.
